Data taken from ChEMBL document CHEMBL4177768, “Synthesis and Biological Evaluation of Derivatives of Indoline as Highly Potent Antioxidant and Anti-inflammatory Agents” (J Med Chem, 2018).
The source made the active and inactive calls. The rule behind the calls is not given here.

What was measured:
RAW264.7 [1] = experiment: Antiinflammatory activity in mouse RAW264.7 cells assessed as reduction in LPS-induced nitric oxide production at 1 nM incubated for 2 hrs prior to LPS challenge measured after 24 hrs by Griess assay; assay type: functional; set-up: scale not given: the % may be the effect or the level left
Procedure, shortened: (§1)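 RAW 264.7 macrophages were plated at 1×10^5 per well, grown overnight and washed with PBS. Compounds in water (final 1 pM-100 nM, medium with 2% FCS) were added 2 h at 37 °C before E. coli 0111:B4 LPS, 2.5 µg/mL. TNF-α was sampled at 8 h; IL-6 and nitrite (Griess) at 24 h. ELISA was used for cytokines. Values are % of the LPS + medium value in each experiment. Budesonide was the reference. 2-3 experiments, 6 wells per concentration.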

RAW264.7 [2] = experiment: Antiinflammatory activity in mouse RAW264.7 cells assessed as reduction in LPS-induced TNF-alpha production at 1 pM to 100 nM incubated for 2 hrs prior to LPS challenge measured after 8 hrs by ELISA; assay type: functional, cell-based; procedure, shortened: as §1
RAW264.7 [3] = experiment: Cytoprotective activity against H2O2-induced oxidative stress in mouse RAW264.7 cells assessed as cell viability at 10 nM incubated for 2 hrs prior to H2O2 addition measured after 24 hrs by MTT assay (reference value: 68 to 72.8%); assay type: functional; conditions: read-out: Activity
RAW264.7 [4] = experiment: Antiinflammatory activity in mouse RAW264.7 cells assessed as reduction in LPS-induced nitric oxide production at 1 pM to 100 nM incubated for 2 hrs prior to LPS challenge measured after 24 hrs by Griess assay; assay type: functional, cell-based; procedure, shortened: as §1
RAW264.7 [5] = experiment: Antiinflammatory activity in mouse RAW264.7 cells assessed as reduction in LPS-induced TNF-alpha production at 1 nM incubated for 2 hrs prior to LPS challenge measured after 8 hrs by ELISA; assay type: functional; set-up: scale not given: the % may be the effect or the level left; procedure, shortened: as §1
RAW264.7 [6] = experiment: Antiinflammatory activity in mouse RAW264.7 cells assessed as reduction in LPS-induced IL-6 production at 1 nM incubated for 2 hrs prior to LPS challenge measured after 24 hrs by ELISA; assay type: functional; set-up: scale not given: the % may be the effect or the level left; procedure, shortened: as §1
RAW264.7 [7] = experiment: Antiinflammatory activity in mouse RAW264.7 cells assessed as reduction in LPS-induced IL6 production at 1 pM to 100 nM incubated for 2 hrs prior to LPS challenge measured after 24 hrs by ELISA; assay type: functional, cell-based; procedure, shortened: as §1
RAW264.7 [8] = experiment: Cytoprotective activity against H2O2-induced oxidative stress in mouse RAW264.7 cells assessed as cell viability at 100 nM incubated for 2 hrs prior to H2O2 addition measured after 24 hrs by MTT assay (reference value: 68 to 72.8%); assay type: functional; conditions: read-out: Activity
RAW264.7 [9] = experiment: Cytoprotective activity against H2O2-induced oxidative stress in mouse RAW264.7 cells assessed as decrease in LDH release at 1 pM incubated for 2 hrs prior to H2O2 addition by colorimetric assay relative to control; assay type: functional; set-up: scale not given: the % may be the effect or the level left
Procedure, shortened: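 RAW 264.7 cells were seeded and pretreated with compound before H2O2 100 µM, in serum-free medium. Collected medium was centrifuged and incubated with reaction mix 30 min at room temperature. LDH was measured as NADH formation by colorimetric read at 490 nm. n = 8-10 replicates per concentration.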

Mus musculus [10] = experiment: Antiinflammatory activity in Balb/C mouse assessed as reduction in LPS-induced IL6 production in spleen at 1 umol/kg, sc administered LPS 15 mins post compound treatment measured after 4 hrs by ELISA; assay type: functional, organism-based
Procedure, shortened: (§2)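 Male Balb/C mice, 7-8 weeks old, given compound sc (0.1, 1 or 10 µmoles/kg) or saline. LPS 10 mg/kg was given ip 15 min later, and mice were killed 4 h after that. Spleens were homogenized in PBS with protease inhibitor and centrifuged at 14,000 g, 4 °C. Cytokines in plasma and tissue supernatants were measured by ELISA, with protein by BCA. Dexamethasone 5.6 µmoles/kg was the reference. n = 8-10 mice per treatment.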

[11] = Cytotoxicity against mouse RAW264.7 cells assessed as cell viability at 10^-11 M after 24 hrs by MTT assay relative to control; assay type: cell-based; conditions: read-out: Activity
Procedure, shortened: (§3)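 RAW 264.7 cells, seeded at 1×10^4 cells/mL and incubated 24 h, were exposed to compound from 1 pM to 100 nM. Viability was read by MTT (final 0.5 mg/mL, 1 h at 37 °C), with formazan dissolved in DMSO and OD at 570 nm. Results are compared with medium-only cells.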

Mus musculus [12] = experiment: Antiinflammatory activity in Balb/C mouse assessed as reduction in LPS-induced IL6 production in liver at 0.1 to 10 umol/kg, sc administered LPS 15 mins post compound treatment measured after 4 hrs by ELISA; assay type: functional, organism-based
Mus musculus [13] = experiment: Acute toxicity in Balb/C mouse assessed as change in activity at 100 umol/kg, sc measured over 72 hrs; assay type: organism-based; conditions: in vivo
Procedure, shortened: (§4)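 Male Balb/C mice, 24-28 g, groups of 3; single sc injection of compound at 100 μmoles/kg or saline (1 mL/100 g). Food and water intake, body weight and general activity monitored over 72 h against saline-injected animals.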

Mus musculus [14] = experiment: Antiinflammatory activity in Balb/C mouse assessed as reduction in LPS-induced TNF-alpha production in spleen at 1 umol/kg, sc administered LPS 15 mins post compound treatment measured after 4 hrs by ELISA; assay type: functional, organism-based; procedure, shortened: as §2
[15] = Cytotoxicity against mouse RAW264.7 cells assessed as cell viability at 10^-7 M after 24 hrs by MTT assay relative to control; assay type: cell-based; conditions: read-out: Activity; procedure, shortened: as §3
Mus musculus [16] = experiment: Antiinflammatory activity in Balb/C mouse assessed as reduction in LPS-induced IL6 production in brain at 0.1 to 10 umol/kg, sc administered LPS 15 mins post compound treatment measured after 4 hrs by ELISA; assay type: functional, organism-based
RAW264.7 [17] = experiment: Cytoprotective activity against H2O2-induced oxidative stress in mouse RAW264.7 cells assessed as decrease in caspase-3 activity at 1 pM incubated for 4 hrs prior to H2O2 addition measured after 90 mins by caspase-GloR reagent-based luminescence assay relative to control; assay type: functional; set-up: scale not given: the % may be the effect or the level left
Procedure, shortened: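 RAW 264.7 macrophages were pretreated with compound (1 pM or 1 nM) 4 h before H2O2 100 µM. Medium was replaced with fresh DMEM after 90 min and plates were incubated overnight. Caspase-Glo 3/7 reagent was added and luminescence read after 30 min at room temperature. Mean ± SD, 4-6 replicates.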

Mus musculus [18] = experiment: Acute toxicity in Balb/C mouse assessed as change in water intake at 100 umol/kg, sc measured over 72 hrs; assay type: organism-based; conditions: in vivo; procedure, shortened: as §4
Mus musculus [19] = experiment: Acute toxicity in Balb/C mouse assessed as change in food intake at 100 umol/kg, sc measured over 72 hrs; assay type: organism-based; conditions: in vivo; procedure, shortened: as §4
Mus musculus [20] = experiment: Acute toxicity in Balb/C mouse assessed as change in body weight at 100 umol/kg, sc measured over 72 hrs; assay type: organism-based; conditions: in vivo; procedure, shortened: as §4
[21] = Cytotoxicity against mouse RAW264.7 cells assessed as cell viability at 10^-8 M after 24 hrs by MTT assay relative to control; assay type: cell-based; conditions: read-out: Activity; procedure, shortened: as §3
[22] = Cytotoxicity against mouse RAW264.7 cells assessed as cell viability at 10^-9 M after 24 hrs by MTT assay relative to control; assay type: cell-based; conditions: read-out: Activity; procedure, shortened: as §3
[23] = Cytotoxicity against mouse RAW264.7 cells assessed as cell viability at 10^-12 M after 24 hrs by MTT assay relative to control; assay type: cell-based; conditions: read-out: Activity; procedure, shortened: as §3
[24] = Cytotoxicity against mouse RAW264.7 cells assessed as cell viability at 10^-10 M after 24 hrs by MTT assay relative to control; assay type: cell-based; conditions: read-out: Activity; procedure, shortened: as §3
RAW264.7 [25] = experiment: Cytoprotective activity against H2O2-induced oxidative stress in mouse RAW264.7 cells assessed as decrease in LDH release at 1 pM incubated for 2 hrs prior to H2O2 addition by colorimetric assay relative to control; set-up: scale not given: the % may be the effect or the level left
RAW264.7 [26] = experiment: Antiinflammatory activity in mouse RAW264.7 cells assessed as reduction in LPS-induced IL-6 production at 100 pM incubated for 2 hrs prior to LPS challenge measured after 24 hrs by ELISA; assay type: functional; procedure, shortened: as §1
Mus musculus [27] = experiment: Antiinflammatory activity in Balb/C mouse assessed as reduction in LPS-induced IL6 production in plasma at 1 umol/kg, sc administered LPS 15 mins post compound treatment measured after 4 hrs by ELISA; assay type: functional, organism-based; procedure, shortened: as §2
Mus musculus [28] = experiment: Antiinflammatory activity in Balb/C mouse assessed as reduction in LPS-induced TNF-alpha production in plasma at 1 umol/kg, sc administered LPS 15 mins post compound treatment measured after 4 hrs by ELISA; assay type: functional, organism-based; procedure, shortened: as §2
RAW264.7 [29] = experiment: Antiinflammatory activity in mouse RAW264.7 cells assessed as reduction in LPS-induced TNF-alpha production at 100 pM to 100 nM incubated for 2 hrs prior to LPS challenge measured after 8 hrs by ELISA; assay type: functional, cell-based; procedure, shortened: as §1
RAW264.7 [30] = experiment: Antiinflammatory activity in mouse RAW264.7 cells assessed as reduction in LPS-induced IL-6 production at 100 pM to 100 nM incubated for 2 hrs prior to LPS challenge measured after 24 hrs by ELISA; assay type: functional, cell-based; procedure, shortened: as §1

Question: What does the source list for `COc1ccc2c(c1)CCN2CCCNC(C)C.Cl.Cl`?
Answer: Activity (RAW264.7 [1]): 50%; Activity (RAW264.7 [2]): Dose-dependent effect; viability at 0.01 µM (RAW264.7 [3]): 87.1%; Activity (RAW264.7 [4]): Dose-dependent effect; Activity (RAW264.7 [5]): 50%; Activity (RAW264.7 [6]): 50%

Question: Which Activity (RAW264.7 [2]) does the source give for `COc1ccc2c(c1)CCN2CCC(=O)O` here?
Answer: inactive

Question: And the Activity (RAW264.7 [7])?
Answer: inactive

Question: And the Activity (RAW264.7 [4])?
Answer: inactive

Question: And the viability at 0.1 µM (RAW264.7 [8])?
Answer: 87.1%

Question: With `COC(=O)CCN1CCc2ccccc21.Cl` as the compound, how does the Activity (RAW264.7 [9]) read?
Answer: 16%

Question: What about the Activity (Mus musculus [10]) of the same compound?
Answer: Active

Question: What about the viability at 24 h, 1e-05 µM [11] of the same compound?
Answer: 91.5%

Question: What about the Activity (Mus musculus [12]) of the same compound?
Answer: Active

Question: And the Activity (Mus musculus [13])?
Answer: Non-Toxic

Question: What about the Activity (RAW264.7 [2]) of the same compound?
Answer: Active

Question: What about the viability at 0.01 µM (RAW264.7 [3]) of the same compound?
Answer: 85.9%

Question: What about the Activity (RAW264.7 [4]) of the same compound?
Answer: Active

Question: And the Activity (Mus musculus [14])?
Answer: Active

Question: And the viability at 24 h, 0.1 µM [15]?
Answer: 90.8%

Question: And the Activity (Mus musculus [16])?
Answer: Active

Question: And the Activity (RAW264.7 [17])?
Answer: 60%

Question: And the Activity (Mus musculus [18])?
Answer: Non-Toxic

Question: And the Activity (Mus musculus [19])?
Answer: Non-Toxic

Question: And the Activity (Mus musculus [20])?
Answer: Non-Toxic

Question: And the viability at 24 h, 0.01 µM [21]?
Answer: 91.8%

Question: And the viability at 24 h, 0.001 µM [22]?
Answer: 92.6%

Question: And the viability at 24 h, 1e-06 µM [23]?
Answer: 95%

Question: And the viability at 24 h, 0.0001 µM [24]?
Answer: 93.3%

Question: And the Activity (RAW264.7 [25])?
Answer: 16%

Question: And the Activity (RAW264.7 [26])?
Answer: Active

Question: What about the Activity (Mus musculus [27]) of the same compound?
Answer: Active

Question: And the Activity (Mus musculus [28])?
Answer: Active

Question: And the Activity (RAW264.7 [6])?
Answer: Active

Question: With `CCCC1O[C@@H]2C[C@H]3[C@@H]4CCC5=CC(=O)C=C[C@]5(C)[C@H]4[C@@H](O)C[C@]3(C)[C@]2(C(=O)CO)O1` (some centres not stated) as the compound, how does the Activity (RAW264.7 [29]) read?
Answer: Active

Question: What about the Activity (RAW264.7 [4]) of the same compound?
Answer: Active

Question: And the Activity (RAW264.7 [30])?
Answer: Active
